Reference: ChEMBL document CHEMBL4152379, “Discovery of Pyrrolidine Sulfonamides as Selective and Orally Bioavailable Antagonists of Transient Receptor Potential Vanilloid-4 (TRPV4)” (J Med Chem, 2018)
pIC50: −log10 of the molar value.

Tests used:
[1] = Clearance in iv dosed Sprague-Dawley rat; assay type: ADME, organism-based; conditions: in vivo
Procedure, shortened: (§1)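 Male Sprague-Dawley rats with femoral vein, femoral artery and gastric catheters; noncrossover design, 2 rats per route; cassette dosing of up to five compounds. i.v. target 1 mg/kg in 5% DMSO/20% Cavitron (pH 4), infused over 30 min. Oral gastric bolus target 2 mg/kg in 5% DMSO/6% Cavitron (pH 4). Plasma sampled to 24 h and measured by HPLC−MS/MS. Noncompartmental analysis; F from dose-normalized AUC(0−∞) relative to mean i.v. AUC.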

[2] = MRT in iv dosed Sprague-Dawley rat; assay type: ADME, organism-based; conditions: in vivo; procedure, shortened: as §1
[3] = Fraction unbound in Sprague-Dawley rat plasma; assay type: ADME, cell-free
[4] = biological target: Transient receptor potential cation channel subfamily A member 1 (Homo sapiens, UniProt O75762); test: Inhibition of TRPA1 (unknown origin)
[5] = biological target: Transient receptor potential cation channel subfamily V member 1 (Homo sapiens, UniProt Q8NER1); test: Inhibition of TRPV1 (unknown origin)
[6] = biological target: Transient receptor potential cation channel subfamily M member 2 (Homo sapiens, UniProt O94759); test: Inhibition of TRPM2 (unknown origin)
[7] = biological target: T1, Short transient receptor potential channel 3 (Homo sapiens, UniProt Q13507); test: Inhibition of TRPC3 (unknown origin)
T1 sequence (Q13507 whole entry): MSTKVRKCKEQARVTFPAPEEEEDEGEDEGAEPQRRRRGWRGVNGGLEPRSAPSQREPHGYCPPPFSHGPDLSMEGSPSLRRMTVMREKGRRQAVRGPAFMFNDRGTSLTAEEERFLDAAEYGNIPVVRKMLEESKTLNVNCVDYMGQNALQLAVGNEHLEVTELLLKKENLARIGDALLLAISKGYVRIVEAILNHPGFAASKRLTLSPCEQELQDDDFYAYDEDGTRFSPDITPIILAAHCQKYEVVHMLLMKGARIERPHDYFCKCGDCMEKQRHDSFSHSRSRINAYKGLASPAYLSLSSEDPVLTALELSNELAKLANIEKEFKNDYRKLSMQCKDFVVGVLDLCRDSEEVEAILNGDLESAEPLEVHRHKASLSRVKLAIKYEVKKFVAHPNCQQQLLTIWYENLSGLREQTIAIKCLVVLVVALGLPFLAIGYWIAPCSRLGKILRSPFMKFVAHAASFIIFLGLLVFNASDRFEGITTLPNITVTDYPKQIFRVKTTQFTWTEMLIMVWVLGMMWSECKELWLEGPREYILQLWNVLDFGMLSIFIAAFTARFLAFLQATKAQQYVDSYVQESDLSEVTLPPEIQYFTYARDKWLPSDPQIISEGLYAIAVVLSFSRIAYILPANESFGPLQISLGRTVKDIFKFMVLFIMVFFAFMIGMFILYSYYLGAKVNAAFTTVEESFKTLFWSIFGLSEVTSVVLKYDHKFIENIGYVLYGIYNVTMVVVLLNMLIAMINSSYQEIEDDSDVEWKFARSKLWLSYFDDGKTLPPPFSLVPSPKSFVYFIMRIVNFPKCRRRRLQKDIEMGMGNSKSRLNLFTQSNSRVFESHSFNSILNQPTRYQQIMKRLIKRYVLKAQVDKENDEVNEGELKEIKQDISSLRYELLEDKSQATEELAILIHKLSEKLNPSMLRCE

[8] = biological target: T2, Short transient receptor potential channel 5 (Homo sapiens, UniProt Q9UL62); test: Inhibition of TRPC5 (unknown origin)
T2 sequence (Q9UL62 whole entry): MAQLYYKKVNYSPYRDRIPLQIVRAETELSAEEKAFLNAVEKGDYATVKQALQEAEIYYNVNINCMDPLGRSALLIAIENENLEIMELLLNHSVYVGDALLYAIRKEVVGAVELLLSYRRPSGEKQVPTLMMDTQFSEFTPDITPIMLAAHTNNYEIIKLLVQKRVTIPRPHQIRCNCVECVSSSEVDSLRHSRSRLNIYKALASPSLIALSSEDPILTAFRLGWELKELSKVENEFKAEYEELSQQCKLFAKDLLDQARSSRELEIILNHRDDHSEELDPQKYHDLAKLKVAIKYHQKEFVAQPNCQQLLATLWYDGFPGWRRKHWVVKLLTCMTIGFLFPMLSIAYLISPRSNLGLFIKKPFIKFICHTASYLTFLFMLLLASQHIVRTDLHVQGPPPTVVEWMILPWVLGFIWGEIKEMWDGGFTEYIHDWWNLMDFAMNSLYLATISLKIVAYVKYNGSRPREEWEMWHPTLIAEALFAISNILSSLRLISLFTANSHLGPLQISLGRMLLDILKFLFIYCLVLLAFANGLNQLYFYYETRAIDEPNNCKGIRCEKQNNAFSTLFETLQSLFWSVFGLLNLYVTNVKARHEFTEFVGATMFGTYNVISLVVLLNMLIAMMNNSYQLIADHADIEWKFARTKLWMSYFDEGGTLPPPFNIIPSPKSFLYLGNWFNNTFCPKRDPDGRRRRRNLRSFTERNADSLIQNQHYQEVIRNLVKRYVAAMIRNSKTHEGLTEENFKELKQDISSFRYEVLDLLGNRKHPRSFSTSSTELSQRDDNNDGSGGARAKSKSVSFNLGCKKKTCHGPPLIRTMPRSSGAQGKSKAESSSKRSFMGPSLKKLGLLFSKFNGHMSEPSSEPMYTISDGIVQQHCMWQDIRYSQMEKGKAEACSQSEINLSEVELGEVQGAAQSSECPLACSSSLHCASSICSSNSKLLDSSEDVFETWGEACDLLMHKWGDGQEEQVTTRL

[9] = Lipophilicity, log D of the compound by chromatography; assay type: physicochemical
[10] = biological target: Transient receptor potential cation channel subfamily V member 4 (Homo sapiens, UniProt Q9HBA0); test: Antagonist activity at human TRPV4 expressed in BHK/AC9 or HEK MSR2 cells assessed as inhibition of GSK634775-induced Ca2+ flux pre-incubated for 10 mins before agonist addition by FLIPR assay
Transient receptor potential cation channel subfamily V member 4, sequence (Q9HBA0 whole entry): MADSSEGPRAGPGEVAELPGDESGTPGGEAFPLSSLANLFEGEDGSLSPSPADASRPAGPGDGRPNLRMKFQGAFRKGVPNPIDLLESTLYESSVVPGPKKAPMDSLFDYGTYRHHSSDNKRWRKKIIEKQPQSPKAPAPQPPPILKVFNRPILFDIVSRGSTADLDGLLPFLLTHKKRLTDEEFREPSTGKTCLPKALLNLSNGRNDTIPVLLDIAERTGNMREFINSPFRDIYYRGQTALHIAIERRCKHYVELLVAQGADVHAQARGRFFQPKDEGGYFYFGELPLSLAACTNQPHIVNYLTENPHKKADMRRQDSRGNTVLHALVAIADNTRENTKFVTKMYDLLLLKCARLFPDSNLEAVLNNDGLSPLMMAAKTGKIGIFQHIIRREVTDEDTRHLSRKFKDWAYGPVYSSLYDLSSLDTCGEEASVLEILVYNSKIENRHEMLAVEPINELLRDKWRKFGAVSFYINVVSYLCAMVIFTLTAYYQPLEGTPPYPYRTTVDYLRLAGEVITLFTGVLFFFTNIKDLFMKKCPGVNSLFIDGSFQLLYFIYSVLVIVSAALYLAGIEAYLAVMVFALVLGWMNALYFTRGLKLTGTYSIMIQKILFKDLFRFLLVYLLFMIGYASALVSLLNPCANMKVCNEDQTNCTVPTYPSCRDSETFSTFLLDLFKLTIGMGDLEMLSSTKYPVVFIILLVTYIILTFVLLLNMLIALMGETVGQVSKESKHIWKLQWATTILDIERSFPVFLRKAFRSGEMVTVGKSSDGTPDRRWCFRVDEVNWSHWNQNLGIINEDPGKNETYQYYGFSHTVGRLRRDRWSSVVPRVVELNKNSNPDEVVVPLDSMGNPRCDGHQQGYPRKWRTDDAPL

Transient receptor potential cation channel subfamily A member 1, sequence (O75762 whole entry): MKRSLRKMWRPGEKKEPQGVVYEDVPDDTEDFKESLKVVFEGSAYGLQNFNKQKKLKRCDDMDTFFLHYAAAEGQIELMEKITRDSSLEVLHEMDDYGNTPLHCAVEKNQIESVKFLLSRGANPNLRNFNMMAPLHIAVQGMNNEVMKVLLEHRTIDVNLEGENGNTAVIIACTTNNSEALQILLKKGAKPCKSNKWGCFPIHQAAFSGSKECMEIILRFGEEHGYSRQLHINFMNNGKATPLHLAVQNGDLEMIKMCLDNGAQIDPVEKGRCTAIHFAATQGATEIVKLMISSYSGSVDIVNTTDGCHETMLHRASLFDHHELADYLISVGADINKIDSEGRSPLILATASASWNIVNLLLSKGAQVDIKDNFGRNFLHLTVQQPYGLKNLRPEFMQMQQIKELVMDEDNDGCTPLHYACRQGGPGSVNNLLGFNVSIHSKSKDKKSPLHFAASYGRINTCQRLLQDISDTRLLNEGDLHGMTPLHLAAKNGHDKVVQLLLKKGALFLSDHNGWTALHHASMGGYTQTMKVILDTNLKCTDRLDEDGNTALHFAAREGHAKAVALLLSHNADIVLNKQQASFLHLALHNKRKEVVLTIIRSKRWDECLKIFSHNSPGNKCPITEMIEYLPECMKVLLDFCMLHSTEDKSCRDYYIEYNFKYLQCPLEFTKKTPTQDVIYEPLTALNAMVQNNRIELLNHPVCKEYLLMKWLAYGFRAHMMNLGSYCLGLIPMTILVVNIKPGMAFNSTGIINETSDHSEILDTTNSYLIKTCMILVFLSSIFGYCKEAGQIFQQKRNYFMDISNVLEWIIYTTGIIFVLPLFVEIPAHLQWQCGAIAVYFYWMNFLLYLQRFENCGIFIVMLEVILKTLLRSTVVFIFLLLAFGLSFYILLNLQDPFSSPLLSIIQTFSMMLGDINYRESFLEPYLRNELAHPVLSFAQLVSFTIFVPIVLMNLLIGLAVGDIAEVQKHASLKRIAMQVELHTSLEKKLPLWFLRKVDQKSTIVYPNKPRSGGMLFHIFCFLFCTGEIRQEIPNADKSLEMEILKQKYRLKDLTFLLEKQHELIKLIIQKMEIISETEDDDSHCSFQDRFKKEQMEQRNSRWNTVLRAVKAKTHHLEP
Transient receptor potential cation channel subfamily M member 2, sequence (O94759 whole entry): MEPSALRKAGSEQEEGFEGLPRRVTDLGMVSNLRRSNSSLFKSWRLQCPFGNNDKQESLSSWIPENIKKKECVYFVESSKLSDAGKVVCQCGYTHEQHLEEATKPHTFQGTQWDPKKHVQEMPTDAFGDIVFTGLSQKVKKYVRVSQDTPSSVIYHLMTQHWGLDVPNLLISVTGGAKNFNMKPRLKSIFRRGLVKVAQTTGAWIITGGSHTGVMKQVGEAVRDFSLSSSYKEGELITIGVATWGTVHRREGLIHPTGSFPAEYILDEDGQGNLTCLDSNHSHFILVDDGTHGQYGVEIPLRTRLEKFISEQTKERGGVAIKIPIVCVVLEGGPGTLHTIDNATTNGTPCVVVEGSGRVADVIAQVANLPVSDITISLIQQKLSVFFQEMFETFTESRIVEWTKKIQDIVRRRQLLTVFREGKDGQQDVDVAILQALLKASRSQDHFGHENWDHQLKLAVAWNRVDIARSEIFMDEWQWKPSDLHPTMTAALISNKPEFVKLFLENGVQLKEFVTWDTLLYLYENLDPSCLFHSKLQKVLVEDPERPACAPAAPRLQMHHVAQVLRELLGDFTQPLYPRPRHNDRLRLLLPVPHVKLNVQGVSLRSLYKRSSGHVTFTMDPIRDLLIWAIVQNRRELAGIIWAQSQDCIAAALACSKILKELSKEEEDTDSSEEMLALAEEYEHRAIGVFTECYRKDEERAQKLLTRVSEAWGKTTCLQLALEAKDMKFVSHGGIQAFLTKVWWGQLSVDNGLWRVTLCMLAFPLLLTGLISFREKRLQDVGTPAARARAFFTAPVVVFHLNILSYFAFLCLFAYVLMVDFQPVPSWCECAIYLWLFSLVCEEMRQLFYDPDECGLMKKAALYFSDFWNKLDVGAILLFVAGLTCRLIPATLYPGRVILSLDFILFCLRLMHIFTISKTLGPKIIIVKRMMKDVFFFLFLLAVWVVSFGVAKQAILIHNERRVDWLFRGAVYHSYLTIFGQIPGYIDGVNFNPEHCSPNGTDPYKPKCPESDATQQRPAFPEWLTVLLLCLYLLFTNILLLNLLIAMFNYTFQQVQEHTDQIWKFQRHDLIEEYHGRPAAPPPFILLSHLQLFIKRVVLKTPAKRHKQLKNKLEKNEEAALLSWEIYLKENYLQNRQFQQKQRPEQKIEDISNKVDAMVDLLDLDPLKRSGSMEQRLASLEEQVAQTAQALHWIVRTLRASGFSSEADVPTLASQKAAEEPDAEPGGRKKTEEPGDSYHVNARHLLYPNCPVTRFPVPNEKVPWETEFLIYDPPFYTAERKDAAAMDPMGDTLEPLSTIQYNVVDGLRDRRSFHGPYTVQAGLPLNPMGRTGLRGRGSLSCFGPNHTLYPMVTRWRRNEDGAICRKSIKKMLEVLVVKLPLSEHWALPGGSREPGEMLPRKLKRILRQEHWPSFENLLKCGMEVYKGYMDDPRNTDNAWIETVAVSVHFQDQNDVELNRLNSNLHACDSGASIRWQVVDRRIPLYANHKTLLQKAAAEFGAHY
Transient receptor potential cation channel subfamily V member 1, sequence (Q8NER1 whole entry): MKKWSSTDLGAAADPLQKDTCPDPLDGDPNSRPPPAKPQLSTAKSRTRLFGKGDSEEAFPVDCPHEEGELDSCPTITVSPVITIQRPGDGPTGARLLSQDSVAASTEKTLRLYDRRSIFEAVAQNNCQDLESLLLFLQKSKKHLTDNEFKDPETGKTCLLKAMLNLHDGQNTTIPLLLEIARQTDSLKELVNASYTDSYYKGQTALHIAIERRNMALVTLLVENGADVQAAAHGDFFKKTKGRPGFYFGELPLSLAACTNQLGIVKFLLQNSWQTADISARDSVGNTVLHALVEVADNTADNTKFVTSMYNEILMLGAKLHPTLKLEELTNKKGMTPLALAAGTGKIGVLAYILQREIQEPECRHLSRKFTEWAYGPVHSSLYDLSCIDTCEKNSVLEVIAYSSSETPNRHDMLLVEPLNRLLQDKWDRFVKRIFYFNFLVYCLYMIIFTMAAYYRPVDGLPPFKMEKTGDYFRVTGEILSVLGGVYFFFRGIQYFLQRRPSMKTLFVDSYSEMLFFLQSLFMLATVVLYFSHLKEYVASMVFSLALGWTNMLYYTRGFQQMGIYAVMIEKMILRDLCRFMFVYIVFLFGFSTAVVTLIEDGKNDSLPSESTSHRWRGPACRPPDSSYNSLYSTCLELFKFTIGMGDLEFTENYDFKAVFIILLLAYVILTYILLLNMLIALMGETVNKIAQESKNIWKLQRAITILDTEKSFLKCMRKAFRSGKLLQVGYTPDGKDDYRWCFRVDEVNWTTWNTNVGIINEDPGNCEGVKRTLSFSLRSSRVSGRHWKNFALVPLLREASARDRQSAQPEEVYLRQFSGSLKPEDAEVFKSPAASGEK

clearance [1]: 58 mL/min/kg
MRT [2]: 54 min
fraction unbound [3]: 0.059
pIC50 [4]: < 5.00
pIC50 [5]: < 5.00
pIC50 [6]: < 5.00
pIC50 [7]: < 5.00
pIC50 [8]: < 5.00
chromatographic logD [9]: 4.6
pIC50 [10]: 8.60
SMILES: N#Cc1ccc(O[C@H]2CN(S(=O)(=O)c3ccc(Cl)cc3Cl)C[C@@]2(O)CO)cc1F
